According to ChEMBL document CHEMBL4673255, “Acylated 1H-1,2,4-Triazol-5-amines Targeting Human Coagulation Factor XIIa and Thrombin: Conventional and Microscale Synthesis, Anticoagulant Properties, and Mechanism of Action” (J Med Chem, 2020):
Calls of active or inactive are those of the source. The calls are words filed in the database; no cut-off is given here.

What was measured:
Coagulation factor XII = molecular target: T1, Coagulation factor XII (Homo sapiens, UniProt P00748); test: Inhibition of human coagulation factor XIIA using Boc-Gln-Gly-Arg-AMC as fluorogenic substrate measured at 1 min interval for 1 hr by fluorometric assay
T1 sequence (P00748 whole entry): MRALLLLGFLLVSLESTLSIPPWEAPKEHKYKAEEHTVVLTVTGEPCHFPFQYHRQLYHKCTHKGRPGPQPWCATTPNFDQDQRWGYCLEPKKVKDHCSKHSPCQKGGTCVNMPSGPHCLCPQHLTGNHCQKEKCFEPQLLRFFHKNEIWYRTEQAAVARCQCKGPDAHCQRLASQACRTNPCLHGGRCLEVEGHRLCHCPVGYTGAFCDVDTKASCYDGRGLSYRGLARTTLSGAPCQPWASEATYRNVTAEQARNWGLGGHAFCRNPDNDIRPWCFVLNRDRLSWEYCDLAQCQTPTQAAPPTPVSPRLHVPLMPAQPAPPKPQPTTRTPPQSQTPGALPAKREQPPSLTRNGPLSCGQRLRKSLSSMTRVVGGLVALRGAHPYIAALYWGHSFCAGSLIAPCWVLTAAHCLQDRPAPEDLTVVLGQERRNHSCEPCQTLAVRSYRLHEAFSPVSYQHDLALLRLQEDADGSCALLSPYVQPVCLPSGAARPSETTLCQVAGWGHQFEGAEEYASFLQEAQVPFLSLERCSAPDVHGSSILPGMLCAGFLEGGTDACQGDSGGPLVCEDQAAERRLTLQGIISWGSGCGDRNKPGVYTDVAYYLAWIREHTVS

[1] = molecular target: T2, Coagulation factor XII (Homo sapiens) (UniProt P00748); test: Inhibition of human coagulation factor XIIA in presence of Boc-Gln-Gly-Arg-AMC as fluorogenic substrate at 1 uM measured at 1 min interval for 1 hr by fluorometric assay relative to control
T2 sequence (whole entry): T1 sequence (P00748 whole entry)
Outline: (§1)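 Screening of crude microscale amide-coupling products. Conversion was measured by 1H NMR and product content normalised to 76 µmol/L in DMSO, then tested at 1 µM and 100 nM in the fluorogenic FXIIa or thrombin assay. A 0-conversion reaction served as blank. Percent inhibition is from triplicates.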

[2] = Inhibition of porcine trypsin using Z-Gly-Gly-Arg-AMC as fluorogenic substrate measured at 1 min interval for 1 hr by fluorometric assay; set-up: species or system Sus scrofa
Coagulation factor X [3] = molecular target: T3, Coagulation factor X (Homo sapiens, UniProt P00742); test: Inhibition of human coagulation factor Xa using Boc-Ile-Glu-Gly-Arg-AMC as fluorogenic substrate measured at 1 min interval for 1 hr by fluorometric assay
T3 sequence (P00742 41-179 limits assumed): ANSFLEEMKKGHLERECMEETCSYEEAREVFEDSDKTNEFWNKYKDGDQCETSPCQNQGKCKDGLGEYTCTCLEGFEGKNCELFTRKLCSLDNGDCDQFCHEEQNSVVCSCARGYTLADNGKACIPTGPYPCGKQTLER
T3 sequence (P00742 235-488 limits assumed): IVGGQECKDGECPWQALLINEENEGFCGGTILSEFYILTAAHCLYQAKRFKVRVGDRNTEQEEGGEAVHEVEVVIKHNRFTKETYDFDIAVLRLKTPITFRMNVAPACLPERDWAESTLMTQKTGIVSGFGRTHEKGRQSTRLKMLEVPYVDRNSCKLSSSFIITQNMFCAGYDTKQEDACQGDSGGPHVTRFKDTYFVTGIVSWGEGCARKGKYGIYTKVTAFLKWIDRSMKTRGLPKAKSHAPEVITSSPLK

CCF-STTG1 = test: Cytotoxicity against human CCF-STTG1 cells assessed as reduction in cell viability at 100 uM incubated for 48 hrs by alamar blue assay relative to control; format: cell-based; conditions: ccf-sttg1, 48 h
Prothrombin [4] = molecular target: T4, Prothrombin (Homo sapiens, UniProt P00734); test: Inhibition of human coagulation factor alpha-thrombin using Boc-Val-Pro-Arg-AMC as fluorogenic substrate at 2 uM measured at 1 min interval for 1 hr by fluorometric assay relative to control
HepG2 = test: Cytotoxicity against human HepG2 cells assessed as reduction in cell viability at 100 uM incubated for 48 hrs by alamar blue assay relative to control; format: cell-based; conditions: hepg2, 48 h
Blood [5] = test: Anticoagulant activity in human blood assessed as increase in activated partial thromboplastin time at 300 uM incubated for 1 min by aPTT reagent based assay relative to control; format: functional
Outline: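 Compounds were tested at 300 µM, and the increase was expressed relative to DMSO. The doubling concentration (EC2×) is the concentration prolonging aPTT twofold. At least triplicate, mean ± SD.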

Homo sapiens = organism: Homo sapiens; test: Selectivity index, ratio of IC50 for inhibition of human coagulation factor alpha-thrombin using Boc-Val-Pro-Arg-AMC as fluorogenic substrate to IC50 for inhibition of human coagulation factor XIIA using Boc-Gln-Gly-Arg-AMC as fluorogenic substrate incubated for 1 hr by fluorometric assay
Plasma [6] = test: Antiplatelet activity in […] assessed as inhibition of MDA-MB-231-induced platelet aggregation at 0.1 to 10 uM by light transmission aggregometry; format: functional; conditions: Homo sapiens, dose 0.1-10 µM
Blood [7] = test: Effect on blood coagulation in human blood assessed as increase in prothrombin time at 300 uM incubated for 3 mins followed by CaCl2 addition by PT reagent based assay relative to control; format: ADME, tissue-based; conditions: 0.05 h
Outline: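 Clotting was started with PT reagent already containing CaCl2, prewarmed to 37 °C, and clotting time was recorded. Increase is given relative to DMSO; at least triplicate, mean ± SD.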

[8] = molecular target: T2, Coagulation factor XII (Homo sapiens); test: Binding affinity to human plasma coagulation factor XIIA assessed as compound-adduct formation by measuring change in molecular mass at molar ratio of 1:20 measured after 4 mins by SEC/ESI-TOF mass spectra analysis; format: cell-free
Outline: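 β-FXIIa incubated with inhibitor at a 1:20 molar ratio, then size-exclusion chromatography coupled to ESI-MS to measure the mass of enzyme–inhibitor complexes. Further runs checked complex stability to probe reversibility.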

Prothrombin [9] = molecular target: T4, Prothrombin; test: Inhibition of human coagulation factor thrombin using Boc-Val-Pro-Arg-AMC as fluorogenic substrate at 100 nM measured at 1 min interval for 1 hr by fluorometric assay relative to control; outline: as §1
Prothrombin [10] = molecular target: T4, Prothrombin; test: Inhibition of human coagulation factor alpha-thrombin using Boc-Val-Pro-Arg-AMC as fluorogenic substrate measured at 1 min interval for 1 hr by fluorometric assay
[11] = molecular target: T2, Coagulation factor XII (Homo sapiens); test: Inhibition of human coagulation factor XIIA using Boc-Gln-Gly-Arg-AMC as fluorogenic substrate at 100 nM measured at 1 min interval for 1 hr by fluorometric assay relative to control; outline: as §1
[12] = molecular target: T2, Coagulation factor XII (Homo sapiens); test: […] inhibition of human coagulation factor XIIA using Boc-Gln-Gly-Arg-AMC as fluorogenic substrate measured every 87 sec for 180 mins by time-dependent fluorescence assay
Outline: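 Fluorescence (ex 355/em 460 nm) was read at once, every 87 s, for up to 180 min. IC50 was computed at each time point and plotted against time.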

Prothrombin [13] = molecular target: T4, Prothrombin; test: Inhibition of human coagulation factor alpha-thrombin at 33 uM using Boc-Val-Pro-Arg-AMC as fluorogenic substrate measured at 1 min interval for 1 hr by fluorometric assay relative to control
[14] = molecular target: T5, Urokinase-type plasminogen activator (Homo sapiens, UniProt P00749); test: Inhibition of human uPA using Tos-Gly-Pro-Arg-AMC as fluorogenic substrate at 5 uM measured at 1 min interval for 1 hr by fluorometric assay relative to control
Plasma kallikrein = Plasma kallikrein (Homo sapiens, UniProt P03952); test: Inhibition of human kallikrein using Mes-dArg-Pro-Arg-AMC as fluorogenic substrate measured at 1 min interval for 1 hr by fluorometric assay
Plasma kallikrein, sequence (P03952 20-390 limits assumed): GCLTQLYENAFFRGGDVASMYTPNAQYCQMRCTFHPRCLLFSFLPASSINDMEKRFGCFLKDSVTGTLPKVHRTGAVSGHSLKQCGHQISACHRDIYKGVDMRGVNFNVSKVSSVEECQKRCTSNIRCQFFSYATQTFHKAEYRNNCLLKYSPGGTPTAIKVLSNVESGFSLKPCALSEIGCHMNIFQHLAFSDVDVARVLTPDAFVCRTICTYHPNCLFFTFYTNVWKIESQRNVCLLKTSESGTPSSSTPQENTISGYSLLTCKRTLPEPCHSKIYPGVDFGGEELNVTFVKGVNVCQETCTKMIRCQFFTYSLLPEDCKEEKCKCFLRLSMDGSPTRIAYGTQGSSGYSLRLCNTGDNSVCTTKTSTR
Plasma kallikrein, sequence (P03952 391-638 limits assumed): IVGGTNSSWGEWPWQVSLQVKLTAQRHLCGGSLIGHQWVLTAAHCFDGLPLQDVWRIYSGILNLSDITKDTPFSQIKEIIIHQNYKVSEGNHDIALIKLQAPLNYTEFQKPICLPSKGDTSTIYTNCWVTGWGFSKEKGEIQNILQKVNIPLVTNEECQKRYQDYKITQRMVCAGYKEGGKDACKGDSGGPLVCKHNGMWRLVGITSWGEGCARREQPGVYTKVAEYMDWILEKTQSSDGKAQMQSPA

Coagulation factor XI = Coagulation factor XI (Homo sapiens, UniProt P03951); test: Inhibition of human coagulation factor XIA using Mes-dArg-Pro-Arg-AMC as fluorogenic substrate measured at 1 min interval for 1 hr by fluorometric assay
Coagulation factor XI, sequence (P03951 19-387 limits assumed): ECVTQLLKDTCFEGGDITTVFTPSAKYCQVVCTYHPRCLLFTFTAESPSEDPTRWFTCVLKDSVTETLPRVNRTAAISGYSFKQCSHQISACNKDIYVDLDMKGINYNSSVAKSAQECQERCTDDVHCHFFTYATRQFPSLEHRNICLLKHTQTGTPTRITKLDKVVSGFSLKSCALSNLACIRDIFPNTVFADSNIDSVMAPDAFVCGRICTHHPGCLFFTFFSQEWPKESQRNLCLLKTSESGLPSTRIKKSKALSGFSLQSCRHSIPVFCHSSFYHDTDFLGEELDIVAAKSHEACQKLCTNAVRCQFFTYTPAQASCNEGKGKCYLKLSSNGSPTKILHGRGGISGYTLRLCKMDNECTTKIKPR
Coagulation factor XI, sequence (P03951 388-625 limits assumed): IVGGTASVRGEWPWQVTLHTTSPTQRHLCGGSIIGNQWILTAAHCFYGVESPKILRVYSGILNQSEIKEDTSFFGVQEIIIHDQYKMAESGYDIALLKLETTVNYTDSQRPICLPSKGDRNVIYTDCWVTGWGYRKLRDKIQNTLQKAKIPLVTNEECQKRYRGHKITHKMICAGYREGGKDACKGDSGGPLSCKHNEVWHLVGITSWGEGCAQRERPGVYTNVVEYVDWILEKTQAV

Plasminogen = Plasminogen (Homo sapiens, UniProt P00747); test: Inhibition of human plasmin using Mes-dArg-Phe-Arg-AMC as fluorogenic substrate measured at 1 min interval for 1 hr by fluorometric assay
Plasminogen, sequence (P00747 97-580 limits assumed): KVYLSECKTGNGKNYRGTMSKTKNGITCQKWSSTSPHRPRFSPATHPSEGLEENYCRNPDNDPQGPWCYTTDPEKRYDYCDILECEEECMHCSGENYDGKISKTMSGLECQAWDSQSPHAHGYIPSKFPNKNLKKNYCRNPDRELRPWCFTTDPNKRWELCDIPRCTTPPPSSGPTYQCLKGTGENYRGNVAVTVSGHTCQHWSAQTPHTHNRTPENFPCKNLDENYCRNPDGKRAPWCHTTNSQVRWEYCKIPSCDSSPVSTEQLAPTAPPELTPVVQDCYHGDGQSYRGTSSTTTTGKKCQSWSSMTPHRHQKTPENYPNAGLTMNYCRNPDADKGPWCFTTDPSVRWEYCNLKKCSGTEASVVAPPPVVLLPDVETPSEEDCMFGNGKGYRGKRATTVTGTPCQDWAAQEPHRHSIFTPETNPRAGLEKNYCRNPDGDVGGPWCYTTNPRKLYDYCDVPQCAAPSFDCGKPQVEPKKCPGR
Plasminogen, sequence (P00747 581-810 limits assumed): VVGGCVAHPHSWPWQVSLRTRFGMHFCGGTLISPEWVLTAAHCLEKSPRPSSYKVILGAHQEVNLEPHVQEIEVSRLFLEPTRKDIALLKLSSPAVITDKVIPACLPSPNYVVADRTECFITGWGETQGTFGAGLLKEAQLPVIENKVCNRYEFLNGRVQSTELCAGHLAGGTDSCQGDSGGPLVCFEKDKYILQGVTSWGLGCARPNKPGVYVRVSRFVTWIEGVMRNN

Plasma [15] = test: Anticoagulant activity in human platelet-rich plasma assessed as reduction in TF-induced thrombin generation by measuring amplitude of thrombin peak at 1 uM preincubated for 15 mins followed by TF addition by Z-Gly-Gly-Arg-AMC substrate based calibrated automated thrombography (reference value: 63 +/- 3.7 AU/L); format: functional; conditions: 0.25 h
Outline: (§2)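 Tissue-factor-triggered homogeneous thrombin generation followed by fluorogenic substrate cleavage. Read-outs: clotting time (T1/2), peak amplitude (Amax, AU/L), time to peak (Tmax) and ETP (AU·min/L). DMSO and buffer served as controls. n = 3, mean ± SD.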

Coagulation factor X [16] = molecular target: T3, Coagulation factor X; test: Inhibition of human coagulation factor Xa using Boc-Ile-Glu-Gly-Arg-AMC as fluorogenic substrate at 1 uM measured at 1 min interval for 1 hr by fluorometric assay relative to control
Plasma [17] = test: Anticoagulant activity in human platelet-rich plasma assessed as reduction in TF-induced thrombin generation by measuring endogenous thrombin potential at 1 uM preincubated for 15 mins followed by TF addition by Z-Gly-Gly-Arg-AMC substrate based calibrated automated thrombography (reference value: 1203 +/- 44 AU.min/L); format: functional; conditions: 0.25 h; outline: as §2
Plasma [18] = test: Anticoagulant activity in human platelet-rich plasma assessed as reduction in TF-induced thrombin generation by measuring half life of clotting time at 1 uM preincubated for 15 mins followed by TF addition by Z-Gly-Gly-Arg-AMC substrate based calibrated automated thrombography (Rvb= 3 +/- 0.5 min); format: functional, cell-free; outline: as §2
Plasma [19] = test: Anticoagulant activity in human platelet-rich plasma assessed as reduction in TF-induced thrombin generation by measuring Tmax of clotting time at 1 uM preincubated for 15 mins followed by TF addition by Z-Gly-Gly-Arg-AMC substrate based calibrated automated thrombography (reference value: 8.1 +/- 0.6 min); format: functional, cell-free; outline: as §2
Plasma [20] = test: Anticoagulant activity in human platelet-rich plasma assessed as reduction in TF-induced thrombin generation by measuring amplitude of thrombin peak at 100 uM preincubated for 15 mins followed by TF addition by Z-Gly-Gly-Arg-AMC substrate based calibrated automated thrombography (reference value: 63 +/- 3.7 AU/L); format: functional; conditions: 0.25 h; outline: as §2
Plasma [21] = test: Anticoagulant activity in human platelet-rich plasma assessed as reduction in TF-induced thrombin generation by measuring half life of clotting time at 100 uM preincubated for 15 mins followed by TF addition by Z-Gly-Gly-Arg-AMC substrate based calibrated automated thrombography (Rvb= 3 +/- 0.5 min); format: functional, cell-free; outline: as §2
Plasma [22] = test: Anticoagulant activity in human platelet-rich plasma assessed as reduction in TF-induced thrombin generation by measuring endogenous thrombin potential at 100 uM preincubated for 15 mins followed by TF addition by Z-Gly-Gly-Arg-AMC substrate based calibrated automated thrombography (reference value: 1203 +/- 44 AU.min/L); format: functional; conditions: 0.25 h; outline: as §2
Plasma [23] = test: Anticoagulant activity in human platelet-rich plasma assessed as reduction in TF-induced thrombin generation by measuring Tmax of clotting time at 100 uM preincubated for 15 mins followed by TF addition by Z-Gly-Gly-Arg-AMC substrate based calibrated automated thrombography (reference value: 8.1 +/- 0.6 min); format: functional, cell-free; outline: as §2
[24] = molecular target: T5, Urokinase-type plasminogen activator; test: Inhibition of human uPA using Tos-Gly-Pro-Arg-AMC as fluorogenic substrate measured at 1 min interval for 1 hr by fluorometric assay

SMILES	IC50 (Coagulation factor XII)	inhibition [1]	IC50 [2]	IC50 (Coagulation factor X [3])	Activity (Blood [5])	Ratio IC50 (Homo sapiens)	Activity (Blood [7])	Activity [8]	inhibition (Prothrombin [9])	IC50 (Prothrombin [10])	inhibition [11]	inhibition [12]	IC50 (Plasma kallikrein)	IC50 (Coagulation factor XI)	IC50 (Plasminogen)	also measured
Nc1nc(-c2ccccn2)nn1C(=O)c1ccc(NC(=O)c2ccccc2)cc1	109 nM	89%	> 5000 nM	> 5000 nM	35%	> 18	2%	223 Da	–	–	–	–	–	–	–	Activity (CCF-STTG1): 35%; inhibition (Prothrombin [4]): 38%; Activity (HepG2): 13%; inhibition (Plasma [6]): inactive
Nc1nc(-c2ccccn2)nn1C(=O)[C@H]1CCCc2ccccc21	134 nM	96%	> 5000 nM	> 5000 nM	67%	–	7%	158 Da	6%	421 nM	70%	–	–	–	–	–
O=C(NC[C@H]1CN(c2ccc(N3CCOCC3=O)cc2)C(=O)O1)c1ccc(Cl)s1 [RIVAROXABAN]	> 33000 nM	-3%	> 5000 nM	–	335%	–	1302%	–	–	–	–	inactive	–	–	–	inhibition (Prothrombin [13]): 55%
Nc1nc(-c2ccccn2)nn1C(=O)Cc1ccccc1I	62 nM	89%	–	> 5000 nM	92%	29	6%	–	2%	1820 nM	47%	–	> 5000 nM	> 5000 nM	> 5000 nM	inhibition [14]: 41%
Cn1c(CNc2ccc(C(=N)N)cc2)nc2cc(C(=O)N(CCC(=O)O)c3ccccn3)ccc21 [DABIGATRAN]	–	-1%	–	–	252%	–	–	–	–	–	–	inactive	–	–	–	Activity (Plasma [15]): 72.4 AU/L; Ki [2]: 50 nM; inhibition (Coagulation factor X [16]): 34%; Activity (Plasma [17]): 678 AU.min/L; T1/2 (Plasma [18]): 15.2 min; Tmax (Plasma [19]): 25.5 min
Cc1ccc(C(=O)n2nc(-c3ccccn3)nc2N)cc1C	91 nM	92%	> 5000 nM	> 5000 nM	227%	–	48%	–	–	57 nM	–	–	> 5000 nM	> 5000 nM	25800 nM	Activity (Plasma [20]): 16.9 AU/L; T1/2 (Plasma [21]): 3.8 min; Activity (Plasma [22]): 370 AU.min/L; Tmax (Plasma [23]): 8.8 min; IC50 [24]: 2940 nM
